Data as given in ChEMBL document CHEMBL3232793, “Fused heterocyclic compounds bearing bridgehead nitrogen as potent HIV-1 NNRTIs. Part 1: design, synthesis and biological evaluation of novel 5,7-disubstituted pyrazolo[1,5-a]pyrimidine derivatives” (Bioorg Med Chem, 2014).

Assays:
[1] = Cytotoxicity against human MT4 cells assessed as cell viability by MTT assay; type: cell-based
Method in brief: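 Mock-infected MT-4 cells at 6 × 10⁵ cells/mL, run in parallel triplicate wells with the infected series. Compounds given as serial five-fold dilutions. MTT viability read spectrophotometrically at day 5.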

[2] = Selectivity index, ratio of CC50 for human MT4 cells to EC50 for HIV1 3B; type: toxicity, cell-based; conditions: read-out: Ratio CC50/EC50
Method in brief: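 Selectivity index = CC50 (mock-infected MT-4 cells) / EC50 (IIIB or ROD protection). Both values come from the same 5-day MTT assay run in parallel triplicate wells.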

[3] = tested on: Human immunodeficiency virus 1; experiment: Antiviral activity against HIV1 3B infected in human MT4 cells assessed as virus-induced cytopathic effect by MTT assay; type: functional, organism-based; conditions: Human immunodeficiency virus 1, 3B
Method in brief: (§1)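 MT-4 cells, resuspended at 6 × 10⁵ cells/mL, infected with HIV-1 IIIB or HIV-2 ROD at 100–300 CCID50. Compounds added at assay start as serial five-fold dilutions in triplicate wells. Viability read spectrophotometrically by MTT 5 days after infection.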

[4] = tested on: Human immunodeficiency virus 1; experiment: Antiviral activity against wild type HIV1 infected in human Hela-JC53 cells assessed as inhibition of viral replication by luciferase reporter gene assay; type: functional, organism-based; conditions: Human immunodeficiency virus 1, Hela-JC53
[5] = Selectivity index, ratio of compound activity for human HeLa cells to EC50 for wild type HIV1; type: toxicity, cell-based; conditions: read-out: Selectivity Index
[6] = tested on: Human immunodeficiency virus 1; experiment: Antiviral activity against NNRTI-resistant HIV1 harboring K103N mutant infected in human Hela-JC53 cells assessed as inhibition of viral replication by luciferase reporter gene assay relative wild type HIV1; type: functional
[7] = tested on: Human immunodeficiency virus 1; experiment: Antiviral activity against NNRTI-resistant HIV1 harboring Y181C mutant infected in human Hela-JC53 cells assessed as inhibition of viral replication by luciferase reporter gene assay relative wild type HIV1; type: functional
[8] = tested on: Human immunodeficiency virus 2; experiment: Antiviral activity against HIV2 ROD infected in human MT4 cells assessed as virus-induced cytopathic effect by MTT assay; type: functional, organism-based; conditions: Human immunodeficiency virus 2, ISOLATE ROD; method in brief: as §1
[9] = biological target: Human immunodeficiency virus type 1 reverse transcriptase (Human immunodeficiency virus 1, UniProt Q72547); experiment: Inhibition of recombinant HIV1 reverse transcriptase assessed as inhibition of biotin-dUTP incorporation in to poly [A] x oligo[dT]15 by ELISA
Method in brief: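 Colorimetric kit (Roche) ELISA. Homopolymer template/primer bound to the microplate, with biotin-dUTP as the labelled nucleotide and 4 ng recombinant HIV-1 RT per well. Compounds tested at several concentrations.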

CC(C)Nc1cccnc1N1CCN(C(=O)c2cc3cc(NS(C)(=O)=O)ccc3[nH]2)CC1 [DELAVIRDINE]
CC50 [1]: > 43.8 µM | selectivity ratio [2]: > 277

Cc1ccnc2c1NC(=O)c1cccnc1N2C1CC1 [NEVIRAPINE]
CC50 [1]: > 15 µM | EC50 [3]: 0.17 µM

Cc1cc(C#N)cc(C)c1Oc1nc(Nc2ccc(C#N)cc2)nc2[nH]ccc12
EC50 [4]: 0.0009 µM | selectivity ratio [5]: > 50000 | fold change (FC) [6]: 11 | fold change (FC) [7]: 11

Cc1cc(C#N)cc(C)c1Oc1nc(Nc2ccc(C#N)cc2)nc(N)c1Br [ETRAVIRINE]
EC50 [8]: 0.011 µM | CC50 [1]: > 4.6 µM

Cc1cc(C)c(Oc2cc(Nc3ccc(C#N)cc3)nc3ccnn23)c(C)c1
IC50 [9]: 2.26 µM

Cc1cc(C#N)cc(C)c1Oc1nc(Nc2ccc(C#N)cc2)nc2cc[nH]c12
EC50 [4]: 0.0008 µM | selectivity ratio [5]: > 50000 | fold change (FC) [6]: 3.8 | fold change (FC) [7]: 3.8
